Laboratory results from publication PMC8892239 (EFSA Journal, 2022).
In brackets after ≈: the same amount, converted by molar mass.

Tests used:
[1] = Oxygen bomb method, feed for sows
[2] = tested on: dairy cows; assay: 36-day feeding study with lactating cows; type: in vivo, Holstein cows; details: up to 10× the maximum recommended level, fed for 36 days
[3] = ref EFSA FEEDAP Panel, 2015; cited from earlier work
[4] = tested on: Brassica napus (oilseed rape); assay: Seedling emergence and seedling growth test, OECD 208; type: in vivo; details: 21 days
Procedure, shortened: (§1)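 Soil was spiked with the test compound; measured concentrations were checked against nominal. From 50% emergence in controls, emergence, survival and visible phytotoxicity were recorded weekly for 21 days. At the end, emergence, survival, shoot fresh weight and visible damage were recorded. Effect concentrations were derived from dose–response curves.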

[5] = at 22°C; ref EFSA, 2010; cited from earlier work
[6] = tested on: weaned piglets; assay: Tolerance study in weaned piglets; type: in vivo
Procedure, shortened: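 128 piglets (Pietrain × crossbred, both sexes) entered the study at 28 days old and 8.1 kg. They were housed four per pen (two males, two females) in 32 pens and acclimatised for 6 days. Four mash diets were fed: 0, 50, 150 or 300 mg/kg feed, with eight replicate pens per diet.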

[7] = Stability of EQ in a vitamin/mineral premixture; type: physicochemical; details: premixture with 5% EQ
[8] = Residues of EQ and metabolites/TPs in laying hen tissues and eggs; type: in vivo, laying hens; details: liquid egg, control (0 mg EQ/kg feed); LOQ 2 µg/kg whole egg
Procedure, shortened: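 Liver, kidney, muscle and skin/fat were taken from eight hens per group after 56 days of feeding. Twelve eggs per treatment were collected: four per day on three consecutive days at the end of the study. EQ, EQDM, EQI, DHEQ, DEQ and metabolites A–C were measured. LOQs: EQ 0.5 (muscle) to 2 (other tissues) µg/kg; EQDM 0.5–1 µg/kg; EQI 1.5 µg/kg; DHEQ 0.5 µg/kg; whole egg 2 µg/kg per analyte.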

[9] = tested on: laying hens; assay: Tolerance study in laying hens; type: in vivo, HyLine Brown layers; details: 50 mg ethoxyquin/kg feed
[10] = tested on: Chironomus riparius; assay: Water-sediment test with spiked sediment, OECD 218, 28 days; type: in vivo; details: nominal
Procedure, shortened: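 GLP static 28-day Chironomus riparius water–sediment test per OECD 218. The sediment was spiked at 62.5, 125, 250, 500 and 1,000 mg/kg sediment DW (nominal).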

[11] = tested on: Daphnia magna; assay: 48-h semi-static acute toxicity test, OECD 202; type: in vivo; details: read-out: 48h EC50 (immobilization)
[12] = Antioxidant efficacy, storage of complete feed for chickens for fattening
[13] = tested on: Skeletonema pseudocostatum; assay: Marine algal growth inhibition test, ISO 10253:2016; type: in vivo; details: read-out: ErC50
Procedure, shortened: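 Test concentrations were measured analytically at 0 and 72 h. Endpoints were expressed on the geometric mean of the measured concentrations. An EC50 was also predicted from the initially measured concentrations.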

[14] = Residues of EQ and metabolites/TPs in piglet tissues; type: in vivo; details: piglets
[15] = Residues of EQ and metabolites/TPs in cattle tissues; type: in vivo; details: for concentration at 42 days: Holstein, bovine, oral, 50 mg EQ/kg complete feed; for residue in muscle, highest value: LOQs as above
[16] = tested on: soil microflora; assay: Nitrogen Transformation Test, OECD 216
Procedure, shortened: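 Soil nitrogen transformation test per OECD 216, assessed on day 28. An effect was judged as deviation from control, with 25% as the criterion. A maximum variation below 15% was the validity criterion.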

[17] = tested on: cattle for fattening; assay: Tolerance study in cattle for fattening; type: in vivo, male Holstein calves
[18] = tested on: male BALB/c mice; assay: Subchronic; type: in vivo, mouse; details: EQ 5,000 mg/kg feed, after 10 days, mice refused their feed
Procedure, shortened: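 Groups of 10 BALB/c mice were fed the dimer for 90 days. Nominal levels were 0, 0.1, 1, 100, 1,000, 3,000 and 5,000 mg/kg feed, equal to 0, 0.015, 0.081, 10, 99, 286 and 518 mg/kg bw per day. A parent-compound group started at 5,000 mg/kg feed, was reduced to 1,000 mg/kg feed and was later excluded. BMD modelling used a 10% (or 20%) benchmark response.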

[19] = tested on: Avena sativa (oat); assay: Seedling emergence and seedling growth test, OECD 208; type: in vivo
Procedure, shortened: as §1

[20] = control feed (0 mg EQ/kg), 42 days, mean ± SD, LOQs as above

CCOc1ccc2c(c1)C(C)=CC(C)(C)N2 [EQ, 6‐ethoxy‐1,2‐dihydro‐2,2,4‐trimethylquinoline]
protection factor ([1]; 25 mg ethoxyquin/kg feed (EQ25)): 1.50 | protection factor ([1]; 50 mg ethoxyquin/kg feed (EQ50)): 1.78 | effect on performance parameters [2]: had no influence on the performance parameters | conclusion on toxicological profile [3]: not genotoxic, carcinogenic, and does not cause developmental toxicity in the offspring | EC50, shoot fresh weight [4]: 155.6 mg/kg | Dissociation constant [5]: 4.56 at 22 °C | zootechnical parameters ([6]; 50, 150 or 300 mg/kg feed, 42 days): not different from those of the control group | margin of safety ([6]; maximum use level 50 mg ethoxyquin/kg feed): at least six | EQ disappeared ([7]; 90 days at 25°C, 60% RH): About 50% | time to a similar (about 50%) decline of EQ ([7]; at 40°C): 8 days | residue in eggs [8]: ˂ LOQ^( ^d ^) | margin of safety [9]: 10 × | EC10 development rate [10]: > 250 mg/kg sediment DW | NOEC development rate [10]: 125 mg/kg sediment DW | NOEC emergence rate [10]: 250 mg/kg sediment DW | EC50 [11]: 2.48 µg/mL (≈ 11.4 µM) | loss of EQ content in feed after 3 months ([12]; 25–30°C, 55–65% RH, EQ = 50 mg EQ/kg feed (EQ50)): approximately 40% | range in which considered an efficacious antioxidant in feed ([12]; Panel's overall conclusion): 25–50 mg/kg complete feed | EC50 [13]: 3.3 µg/mL (≈ 15.2 µM) | residue in kidney ([14]; control feed (0 mg EQ/kg), 42 days, mean ± SD, LOQs 1.5 to 2 µg EQ, EQDM, metabolite A/kg, 0.5 µg EQI/kg): ˂ LOQ^( ^b ^) | residue in muscle [14, 20]: ˂ LOQ | residue in subcutaneous fat [14, 20]: ˂ LOQ | residue in muscle ([14]; feed with 50 mg EQ/kg for 42 days, LOQs 1.5 to 2 µg EQ, EQDM, metabolite A/kg, 0.5 µg EQI/kg): ˂ LOQ | concentration at 42 days ([15]; kidney, residue in kidney, highest value, cattle, 50 mg EQ/kg complete feed for 42 days, LOQs 1.5–2 µg EQ, EQDM, metabolite A/kg, 0.5–1 µg EQI, DHEQ/kg): 19.9 ng/g | concentration at 42 days ([15]; liver): 34 ng/g | residue in muscle, highest value ([15]; cattle, 50 mg EQ/kg complete feed for 42 days): ˂ LOQ | residue in muscle, highest value ([15]; cattle, control (0 mg EQ/kg feed), 42 days): ˂ LOQ | deviation from control ([16]; day 28, 10.70 mg test item/kg soil DW): < 25% | effect on soil nitrogen transformation ([16]; day 28, highest tested concentration 10.70 mg test item/kg soil DW): no adverse effects | margin of safety ([17]; 50 mg ethoxyquin/kg feed): 10 | gamma-glutamyl transpeptidase ([17]; 1× (50 mg/kg feed), 42 days): 22.4 µ/L | platelet count ([17]; 1× (50 mg/kg feed), 42 days): 452000 µL⁻¹ | platelet count ([17]; 3× (150 mg/kg feed), 42 days): 394000 µL⁻¹ | platelet count ([17]; 10× (500 mg/kg feed), 42 days, p = 0.01 to the control): 264000 µL⁻¹ | loss of initial body weight [18]: 11% | EC50, shoot fresh weight ([19]; 21 days): 242.2 mg/kg | effects on seedling emergence and survival of emerged seedlings ([19]; up to 1,000 mg test item/kg soil DW): No adverse effects
